Measurements pooled from the literature.
Lines come from different studies, so protocols differ. pIC50: −log10 of the molar value.
Acetylcholinesterase: Acetylcholinesterase (Bos taurus, UniProt P23795)
LDHA: L-lactate dehydrogenase A chain (LDHA, Homo sapiens, UniProt P00338)
GSR: Glutathione reductase, mitochondrial (GSR, Homo sapiens, UniProt P00390)
PTPN1: Tyrosine-protein phosphatase non-receptor type 1 (PTPN1, Homo sapiens, UniProt P18031)
Integrin alpha-V/beta-3: Integrin alpha-V/beta-3 (Homo sapiens, UniProt P05106+P06756)

| Compound | target | effect on | mode | method | pH | pIC50 |
| --- | --- | --- | --- | --- | --- | --- |
| CCOP(=O)(OCC)Oc1ccc2c(C)c(Cl)c(=O)oc2c1 | Acetylcholinesterase | enzyme activity | inhibitor | Ellman | – | 5.98 |
| C[C@@H]1C/C=C/CCCCC(=O)Cc2cc(O)cc(O)c2C(=O)O1 | Mitogen-activated protein kinase kinase kinase 7 (MAP3K7, Homo sapiens, UniProt O43318) | enzyme activity | inhibitor | ATP luminescence | – | < 5.00 |
| NC(=O)c1cccc(-c2cc(OC(=O)NC3CCCCC3)ccc2O)c1 | Monoglyceride lipase (Rattus norvegicus, UniProt Q8R431) | enzyme activity | inhibitor | – | – | < 4.00 |
| CC(=O)N[C@@H](CS)C(=O)O | Angiotensin-converting enzyme 2 (ACE2, Homo sapiens, UniProt Q9BYF1) | enzyme activity | inhibitor | fluorescence | – | 3.76 |
| CC(=O)OC[C@H]1O[C@@H](O[C@H]2[C@H](Oc3cc(O)c4c(=O)cc(-c5ccc(O)c(O)c5)oc4c3)O[C@H](CO)[C@@H](O)[C@@H]2O)[C@H](O)[C@@H](O)[C@@H]1O | LDHA | enzyme activity | inhibitor | – | pH 7.4 | 3.35 |
| O=c1c2ccccc2[se]n1-c1ccccc1 | GSR | enzyme activity | inhibitor | absorbance | – | 4.67 |
| CCC(CC)CSc1ccccc1OC(=O)NC | Acetylcholinesterase | enzyme activity | inhibitor | Ellman | – | 5.29 |
| C#CCN(C)c1nc(NCCCCC2CCN(Cc3ccccc3)CC2)c(C#N)c(-c2ccccc2)c1C#N | Amine oxidase [flavin-containing] A (MAOA, Homo sapiens, UniProt P21397) | enzyme activity | inhibitor | fluorescence | – | 4.94 |
| COc1cc2c3cc1Oc1cc(ccc1O)C[C@@H]1c4c(cc(OC)c(O)c4Oc4ccc(cc4)C[C@@H]3N(C)CC2)CC[N+]1(C)C | Acetylcholinesterase | enzyme activity | inhibitor | Ellman | – | 4.26 |
| c1ccc(CCCN2CCN(CCOC(c3ccccc3)c3ccccc3)CC2)cc1 | GSR | enzyme activity | inhibitor | absorbance | – | < 4.00 |
| CNC(=O)C(Cc1ccc(C(F)(F)[P-](F)(F)(F)(F)F)cc1)NC(C)=O (centres unmarked) | PTPN1 | enzyme activity | inhibitor | – | – | 3.06 |
| Nc1ncnc2c1ncn2[C@@H]1O[C@H](COP(=O)(O)OP(=O)(O)OP(=O)(O)O)[C@@H](O)[C@H]1O | Nucleotide-binding oligomerization domain-containing protein 1 (NOD1, Homo sapiens, UniProt Q9Y239) | ligand displacement | – | FP | – | ~7.82 |
| CC[C@H](C)[C@@H]([C@@H](CC(=O)N1CCC[C@H]1[C@H](OC)[C@@H](C)C(=O)N[C@@H](Cc1ccccc1)C(=O)O)OC)N(C)C(=O)[C@@H](NC(=O)[C@H](C(C)C)N(C)C(=O)OCc1ccc(NC(=O)[C@H](C)NC(=O)[C@@H](NC(=O)CCc2cn(CCOCCOCCOCCOCC(=O)NCc3ccc(CN4C(=O)[C@H]5CC(=O)N[C@H](C(=O)O)CC(=O)NCC(=O)N[C@@H](CCCNC(=N)N)C(=O)NC[C@H]4C(=O)N5)cc3)nn2)C(C)C)cc1)C(C)C | Integrin alpha-V/beta-3 | ligand displacement | – | – | – | 7.36 |
| CCCCOc1ccc(C(=O)CCN2CCCCC2)cc1 | Histamine H2 receptor (HRH2, Homo sapiens, UniProt P25021) | ligand displacement | – | radioligand | – | 5.50 |
| COc1c(O[C@@H]2O[C@H](CO)[C@@H](O)[C@H](O)[C@H]2O[C@@H]2O[C@H](CO)[C@@H](O)[C@H](O)[C@H]2O)cc2oc(-c3ccc(O)cc3)cc(=O)c2c1O | LDHA | enzyme activity | inhibitor | – | pH 7.4 | < 3.30 |
| Nc1c(S(=O)(=O)O)cc(Nc2ccc(Nc3nc(Cl)nc(Nc4cccc(S(=O)(=O)O)c4)n3)c(S(=O)(=O)O)c2)c2c1C(=O)c1ccccc1C2=O | P2X purinoceptor 4 (P2RX4, Homo sapiens, UniProt Q99571) | calcium signal | antagonist | – | – | 5.46 |
| COc1cc(Nc2ncc(F)c(Nc3ccc4c(n3)NC(=O)C(C)(C)O4)n2)cc(OC)c1OC | Fatty-acid amide hydrolase 1 (Faah, Rattus norvegicus, UniProt P97612) | enzyme activity | inhibitor | – | – | 5.80 |
| COc1ccc(N2CCN(C(c3cccs3)C(C)NC(=O)C(=O)NCc3ccco3)CC2)cc1 (centres unmarked) | PTPN1 | enzyme activity | inhibitor | absorbance | pH 7 | 4.84 |
| CC[C@H](C)[C@@H]([C@@H](CC(=O)N1CCC[C@H]1[C@H](OC)[C@@H](C)C(=O)N[C@H](C)[C@@H](O)c1ccccc1)OC)N(C)C(=O)[C@@H](NC(=O)[C@H](C(C)C)N(C)C(=O)CCc1cn(CCOCCOCCOCCOCC(=O)NCc2ccc(CN3C(=O)[C@H]4CC(=O)N[C@H](C(=O)O)CC(=O)NCC(=O)N[C@@H](CCCNC(=N)N)C(=O)NC[C@H]3C(=O)N4)cc2)nn1)C(C)C | Integrin alpha-V/beta-3 | ligand displacement | – | – | – | 7.84 |
| CNC(=O)Oc1ccccc1OC(C)C | Acetylcholinesterase | enzyme activity | inhibitor | Ellman | – | 5.74 |
